Test results as given in ChEMBL document CHEMBL3124781, “Heat shock protein 70 inhibitors. 1. 2,5'-thiodipyrimidine and 5-(phenylthio)pyrimidine acrylamides as irreversible binders to an allosteric site on heat shock protein 70” (J Med Chem, 2014).
The source made the active and inactive calls. No cut-off for these calls is given here.

Key:
[1] = biological target: Heat shock protein HSP 90-beta (Homo sapiens, UniProt P08238); experiment: Displacement of GM-cy3B from Hsp90 in human SKBR3 cells after 24 hrs by fluorescence polarization assay; design: species or system SK-BR-3
Procedure, shortened: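 Final 6 nM GM-cy3B with 3 μg SKBr3 lysate protein; compound in triplicate; geldanamycin as positive control. Shaken 24 h at 4 °C, mP read. Concentration displacing 50% of bound tracer obtained by curve fitting.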

[2] = Growth inhibition of human SKBR3 cells after 72 hrs by Alamar Blue assay; format: functional, cell-based; conditions: SK-BR-3, 72 h
Procedure, shortened: (§1)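 Cells plated 8000/well (SKBr3, adherent) or 20000/well (Kasumi-1, suspension) and left 24 h at 37 °C. Compound added in triplicate for 72 h. Alamar Blue (50 μM) added; fluorescence (ex 530/em 580 nm) read 6 h later.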

SK-BR-3 [3] = experiment: Induction of apoptosis in human SKBR3 cells assessed as PARP cleavage by Western blotting analysis; format: functional, cell-based
Procedure, shortened: (§2)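 SKBr3 cells at 60–70% confluence treated with compound or DMSO for the indicated times. Lysed in 50 mM Tris pH 7.4, 150 mM NaCl, 1% NP-40. 10–50 μg protein (BCA) resolved by SDS–PAGE and immunoblotted for HER2, Raf-1, or the PARP p85 fragment, with β-actin as loading control.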

[4] = Inhibition of Hsp70 in human SKBR3 cells assessed as RAF1 protein degradation by Western blotting analysis; format: cell-based; conditions: SK-BR-3; procedure, shortened: as §2
[5] = Inhibition of Hsp70 in human SKBR3 cells assessed as HER2 protein degradation by Western blotting analysis; format: cell-based; conditions: SK-BR-3; procedure, shortened: as §2
MOLM-13 = experiment: Induction of apoptosis in human MOLM13 assessed as caspase 3/7 activation using Z-DEVD-R110 as substrate pretreated for 16 hrs followed by substrate addition by fluorescence-based assay; format: functional, cell-based
Procedure, shortened: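 MOLM-13 cells (30000/well, RPMI) rested up to 24 h at 37 °C, 5% CO2. Treated 16 h with compound or DMSO, in triplicate. Then buffer added containing 10 mM HEPES pH 7.5, 2 mM EDTA, 0.1% CHAPS and 25 μM Z-DEVD-R110. Fluorescence read once stable; % increase in apoptotic cells calculated versus control.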

Kasumi 1 = experiment: Growth inhibition of human Kasumi-1 cells expressing p-gp/MDR1 after 72 hrs by Alamar Blue assay; format: functional, cell-based; conditions: Kasumi 1, 72 h; procedure, shortened: as §1
[6] = (§3) Inhibition of Hsp70 in human SKBR3 cells assessed as inhibition of HOP complex formation after 24 hrs by Western blotting analysis; format: cell-based; conditions: SK-BR-3, 24 h
Procedure, shortened: (§4)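 SKBr3 cells treated 24 h at the indicated concentrations, then lysed (20 mM Tris pH 7.4, 25 mM NaCl, 0.1% NP-40, protease inhibitors). 500 μg protein immunoprecipitated overnight at 4 °C with anti-Hsp70 BB70 (normal IgG as negative control) and protein G beads. Beads washed five times; co-precipitated HOP detected by Western blot.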

SK-BR-3 [7] = experiment: as §3; format: cell-based; procedure, shortened: as §4
[8] = Inhibition of His-tagged Escherichia coli DNAK assessed as inhibition of DNAJ complex formation
SK-BR-3 [9] = experiment: Binding affinity to Hsp70 in human SKBR3 cells after 1 hr by […] in presence of N-(6-Amino-2-((4,6-dimethoxy-2-(4-methylpiperazin-1-yl)-pyrimidin-5-yl)thio)pyrimidin-4-yl)acrylamide; format: cell-based
Procedure, shortened: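 Cells pretreated 2 h with increasing concentrations of soluble competitor, then lysed (20 mM Tris pH 7.4, 25 mM NaCl, 0.1% NP-40). Extract (500 μg protein) incubated overnight with beads carrying biotinylated ligand (50 μM, loaded 1 h at 4 °C). Beads washed in high-salt buffer (1 M NaCl), run on SDS–PAGE, and silver stained.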

Chain of Heat shock protein HSP 90-beta (P08238 whole entry): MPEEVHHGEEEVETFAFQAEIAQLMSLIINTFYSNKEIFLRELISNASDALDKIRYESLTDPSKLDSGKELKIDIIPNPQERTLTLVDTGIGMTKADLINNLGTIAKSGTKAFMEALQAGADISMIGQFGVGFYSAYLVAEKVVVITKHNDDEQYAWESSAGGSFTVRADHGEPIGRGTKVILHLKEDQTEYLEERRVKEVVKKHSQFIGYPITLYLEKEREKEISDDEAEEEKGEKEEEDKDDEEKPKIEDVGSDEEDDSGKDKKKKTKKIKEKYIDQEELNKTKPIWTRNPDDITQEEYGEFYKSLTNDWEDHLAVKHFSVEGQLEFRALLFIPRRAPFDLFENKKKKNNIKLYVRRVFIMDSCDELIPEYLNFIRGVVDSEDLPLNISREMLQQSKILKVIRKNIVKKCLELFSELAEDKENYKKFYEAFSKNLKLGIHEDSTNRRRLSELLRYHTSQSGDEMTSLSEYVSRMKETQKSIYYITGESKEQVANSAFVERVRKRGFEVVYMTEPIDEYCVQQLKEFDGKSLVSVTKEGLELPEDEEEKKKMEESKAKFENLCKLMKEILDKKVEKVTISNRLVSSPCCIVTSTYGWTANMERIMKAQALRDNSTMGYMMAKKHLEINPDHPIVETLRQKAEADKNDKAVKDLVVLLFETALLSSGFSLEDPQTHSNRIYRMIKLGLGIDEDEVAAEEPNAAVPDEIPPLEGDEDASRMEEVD

Row | SMILES | IC50 [1] [µM] | IC50 [2] [µM] | IC50 (SK-BR-3 [3]) [µM] | IC50 [4] [µM] | IC50 [5] [µM] | IC50 (MOLM-13) [µM] | IC50 (Kasumi 1) [µM] | IC50 [6] [µM] | inhibition (SK-BR-3 [7]) | IC50 [8] [µM] | Activity (SK-BR-3 [9])
1 | C=CC(=O)Nc1cccc(Sc2c(OC)nc(N3CCOCC3)nc2OC)c1 | > 500 | 16.5 | 10 | 20 | 15 | 27.5 | 46.5 |  |  |  | 
2 | C=CC(=O)Nc1cc(N)nc(Sc2c(OC)nc(N)nc2OC)n1 | > 500 | 3.2 | 7.5 | 3.5 | 5 | 4.5 | 3.9 |  |  |  | 
3 | C=CC(=O)Nc1ccnc(Sc2c(OC)nc(N3CCOCC3)nc2OC)n1 |  |  |  |  |  | 7.2 | 2 |  |  |  | 
4 | C=CC(=O)Nc1ccnc(Sc2c(OC)nc(N3CCN(C)CC3)nc2OC)n1 | > 500 | 1.2 | 7.5 | 5 | 7.5 | 4 | 1.25 |  |  |  | 
5 | C#CCCCn1c(Cc2cc(OC)c(OC)c(OC)c2Cl)nc2c(N)nc(F)nc21 |  | 2.9 |  | 2.5 | 2 |  |  |  |  |  | 
6 | C=CC(=O)Nc1cc(N)nc(Sc2c(OCC)nc(N3CCN(C)CC3)nc2OCC)n1 | > 500 | 1.1 | 1.5 | 2.5 | 1 | 4 | 0.89 | 1.73 | Dose-dependent effect |  | 
7 | C=CC(=O)Nc1ccnc(Sc2c(OC)nc(N3CC[N+](C)([O-])CC3)nc2OC)n1 |  |  |  |  |  | > 100 | > 100 |  |  |  | 
8 | C=CC(=O)Nc1cc(N)nc(Sc2c(OC)nc(N3CCN(C)CC3)nc2OC)n1 | > 500 | 0.8 | 2 | 1.7 | 0.7 | 1.2 | 0.9 |  |  |  | 
9 | C=CC(=O)Nc1ccnc(Sc2c(OC)nc(N3CCCCC3)nc2OC)n1 |  |  |  |  |  | 12.4 | 3.15 |  |  |  | 
10 | C=CC(=O)Nc1cc(N)nc(Sc2c(OC)nc(N3CCOCC3)nc2OC)n1 |  |  |  |  |  | 12.1 |  |  |  |  | 
11 | C=CC(=O)Nc1cc(N)nc(Sc2c(OCC)nc(N3CCCCC3)nc2OCC)n1 | > 500 | 7 | 10 | 3.1 | 2 | 4 | 4.5 |  |  |  | 
12 | O=c1c(O)c(-c2cc(O)c(O)c(O)c2)oc2cc(O)cc(O)c12 [MYRICETIN] |  |  | > 100 | > 100 | > 100 |  |  |  |  | 14.5 | 
13 | C=CC(=O)Nc1ccnc(Sc2c(C)nc(N3CCN(C)CC3)nc2C)n1 | > 500 | 1.8 | 5 | 5 | 4 | 6 |  |  |  |  | 
14 | C=C(C)C(=O)Nc1ccnc(Sc2c(C)nc(N3CCN(C)CC3)nc2C)n1 | > 500 | 16.7 | 40 | 50 | 30 | 45 | 35 |  |  |  | 
15 | C=CC(=O)Nc1ccnc(Sc2c(C)nc(N3CCOCC3)nc2C)n1 |  |  |  |  |  | 15.4 | 14.4 |  |  |  | 
16 | C=CC(=O)Nc1cc(N)nc(Sc2c(OC)nc(N3CCN(CCOCCOCCOCCOC(=O)CCCC[C@@H]4SC[C@@H]5NC(=O)N[C@@H]54)CC3)nc2OC)n1 |  |  |  |  |  |  |  |  |  |  | Active
17 | C=CC(=O)Nc1ccnc(Sc2c(OC)nc(N3CCCC3)nc2OC)n1 | > 500 | 5 | 25 | 17 | 20 | > 100 | 46.1 |  |  |  | 
18 | C/C=C/C(=O)Nc1ccnc(Sc2c(C)nc(N3CCN(C)CC3)nc2C)n1 |  |  |  |  |  | 32 | 20 |  |  |  | 
19 | C=CC(=O)Nc1cc(N)nc(Sc2c(OC)nc(N3CCCCC3)nc2OC)n1 | > 250 | 9 | 5 | 7.5 | 2.5 | 16.2 | 17.1 |  |  |  | 
20 | C=CC(=O)Nc1cc(N)nc(Sc2c(OC)nc(N3CCN(CCOCCOCCOCCO)CC3)nc2OC)n1 | > 500 | 7.5 | 10 |  | 2.5 | 14.3 | 3.8 |  |  |  | 
21 | C=CC(=O)Nc1cc(N)nc(Sc2c(OC)nc(N3CCN(C)CC3)nc2OCCOCCOCCOCCO)n1 | > 500 | 50 | 100 | 60 | 75 | 100 | 76.5 |  |  |  | 
22 | C=CC(=O)Nc1ccnc(Sc2c(OC)nc(OC)nc2OC)n1 |  |  |  |  |  | 7.5 |  |  |  |  | 
23 | C=C(C)C(=O)Nc1cccc(Sc2c(OC)nc(N3CCN(C)CC3)nc2OC)c1 |  |  |  |  |  | 60 |  |  |  |  | 
24 | C=CC(=O)Nc1cccc(Sc2c(OC)nc(N3CCN(C)CC3)nc2OC)c1 |  |  |  |  |  |  | 7.8 |  |  |  | 
25 | C=CC(=O)Nc1cc(N)nc(Sc2c(OCC)nc(N3CCOCC3)nc2OCC)n1 |  |  |  |  |  | 10.5 | 2.2 |  |  |  | 
